Results on one molecule are retold here after ChEMBL document CHEMBL3994667, “Small Molecule Lysyl Oxidase-like 2 (LOXL2) Inhibitors: The Identification of an Inhibitor Selective for LOXL2 over LOX” (ACS Med Chem Lett, 2017).

In one assay the target is T1, Protein-lysine 6-oxidase (Homo sapiens, UniProt P28300).
T1 sequence (P28300 whole entry): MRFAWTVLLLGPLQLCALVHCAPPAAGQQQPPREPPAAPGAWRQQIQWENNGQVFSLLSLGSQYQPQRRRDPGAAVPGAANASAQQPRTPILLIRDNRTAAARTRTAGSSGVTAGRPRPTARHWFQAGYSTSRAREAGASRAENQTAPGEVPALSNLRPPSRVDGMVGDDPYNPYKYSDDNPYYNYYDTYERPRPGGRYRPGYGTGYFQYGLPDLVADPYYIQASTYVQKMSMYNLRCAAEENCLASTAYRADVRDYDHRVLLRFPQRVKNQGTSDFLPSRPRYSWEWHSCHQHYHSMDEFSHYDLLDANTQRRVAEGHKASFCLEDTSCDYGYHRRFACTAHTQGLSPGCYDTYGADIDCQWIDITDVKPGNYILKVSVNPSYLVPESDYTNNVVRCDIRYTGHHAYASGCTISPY
The assay can be described thus: Inhibition of full length recombinant human LOX expressed in HEK cells assessed as reduction in H2O2 production using DAP as substrate preincubated for 2 hrs followed by substrate addition measured every 2 minutes for 50 minutes in presence of BSA by Amplex red dye based fluorescence assay. In outline:
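Enzyme source: serum-free conditioned media from HEK cells stably expressing human LOX, with BSA added to give measurable activity. Activity is measured as H2O2 from oxidative deamination of 1,5-diaminopentane (DAP), read by Amplex Red. IC50 is given as geometric mean x/÷ geometric standard deviation, with N-values reported.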

In another assay the target is T2, Lysyl oxidase homolog 3 (Homo sapiens, UniProt P58215).
T2 sequence (P58215 whole entry): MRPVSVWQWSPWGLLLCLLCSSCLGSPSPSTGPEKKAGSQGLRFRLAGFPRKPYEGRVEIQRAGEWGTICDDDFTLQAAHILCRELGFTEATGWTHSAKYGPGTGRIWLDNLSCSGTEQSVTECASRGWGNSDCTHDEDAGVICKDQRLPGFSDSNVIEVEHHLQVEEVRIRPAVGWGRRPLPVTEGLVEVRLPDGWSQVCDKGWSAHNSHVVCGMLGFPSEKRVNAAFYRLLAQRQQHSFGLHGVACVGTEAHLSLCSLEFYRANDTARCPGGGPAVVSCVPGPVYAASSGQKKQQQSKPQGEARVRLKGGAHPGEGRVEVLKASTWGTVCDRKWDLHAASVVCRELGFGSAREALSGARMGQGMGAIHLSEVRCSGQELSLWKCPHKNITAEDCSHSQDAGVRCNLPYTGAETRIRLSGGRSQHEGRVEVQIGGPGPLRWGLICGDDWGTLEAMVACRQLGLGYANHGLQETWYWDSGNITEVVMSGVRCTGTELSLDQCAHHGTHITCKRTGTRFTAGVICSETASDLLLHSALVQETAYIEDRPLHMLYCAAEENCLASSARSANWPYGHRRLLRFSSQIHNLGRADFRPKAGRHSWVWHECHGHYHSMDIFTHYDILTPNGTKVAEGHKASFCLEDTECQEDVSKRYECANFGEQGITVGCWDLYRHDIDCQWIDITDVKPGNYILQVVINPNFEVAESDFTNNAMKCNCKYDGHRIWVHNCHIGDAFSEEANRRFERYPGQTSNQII
As to the kind of experiment: Inhibition of recombinant human C-terminal His10-tagged LOXL3 (1 to 753 residues) assessed as reduction in H2O2 production using DAP as substrate preincubated for 2 hrs followed by substrate addition measured every 2 minutes for 50 minutes by Amplex red dye based fluorescence assay.

Assay [1] has as its target T3, Amine oxidase [copper-containing] 3 (Homo sapiens) (UniProt Q16853).
T3 sequence (whole entry): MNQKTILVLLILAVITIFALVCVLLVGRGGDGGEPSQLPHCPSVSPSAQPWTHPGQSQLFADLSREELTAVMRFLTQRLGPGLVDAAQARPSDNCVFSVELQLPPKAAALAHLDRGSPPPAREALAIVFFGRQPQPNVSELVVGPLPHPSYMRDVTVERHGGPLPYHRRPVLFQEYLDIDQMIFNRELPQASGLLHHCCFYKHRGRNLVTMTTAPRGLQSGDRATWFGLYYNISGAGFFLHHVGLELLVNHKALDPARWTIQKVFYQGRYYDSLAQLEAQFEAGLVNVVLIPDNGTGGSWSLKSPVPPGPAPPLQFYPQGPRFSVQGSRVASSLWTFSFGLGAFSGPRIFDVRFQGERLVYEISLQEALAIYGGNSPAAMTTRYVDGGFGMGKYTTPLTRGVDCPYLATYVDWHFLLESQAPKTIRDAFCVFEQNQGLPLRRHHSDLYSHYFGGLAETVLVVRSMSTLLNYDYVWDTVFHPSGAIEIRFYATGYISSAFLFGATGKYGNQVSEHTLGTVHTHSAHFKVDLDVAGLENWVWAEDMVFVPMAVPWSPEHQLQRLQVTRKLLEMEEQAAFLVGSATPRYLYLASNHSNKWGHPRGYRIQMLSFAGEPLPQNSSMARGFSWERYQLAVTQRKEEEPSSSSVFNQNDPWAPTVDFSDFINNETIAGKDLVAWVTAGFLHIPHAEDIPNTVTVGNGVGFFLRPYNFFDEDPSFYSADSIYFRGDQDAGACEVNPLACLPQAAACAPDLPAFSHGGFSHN
As to the kind of experiment: Inhibition of SSAO in human plasma at 30 uM using benzylamine as substrate preincubated for 2 hrs followed by substrate addition measured every 30 secs for 15 minutes by Amplex red dye based fluorescence assay.

The structures appear in SMILES notation. The source made the active and inactive calls. The calls are words filed in the database; no cut-off is given here.

Regarding `NCc1ccnc(Cl)c1`, the IC50 turned out to be 5.91 µM at Protein-lysine 6-oxidase and 0.214 µM on Lysyl oxidase homolog 3. Besides, in assay [1], the inhibition entry was “inactive”.

What is called IC50 is the concentration at which inhibition is half-maximal.
